# ChEMBL document CHEMBL2346664, “Synthesis, characterization and in vitro anticancer evaluation of novel 1,2,4-triazolin-3-one derivatives” (2013)
# Tests used:
# Format in all cases: functional
# HOP-92 = assay: Growth inhibition of human HOP92 cells assessed as cell growth at 10 '-8 M after 48 hrs by sulforhodamine B assay; settings: HOP-92, 48 h, read-out: Activity
# HCT-15 = assay: Growth inhibition of human HCT15 cells assessed as cell growth at 10 '-4 M after 48 hrs by sulforhodamine B assay; settings: HCT-15, 48 h, read-out: Activity
# SF-539 [1] = assay: Growth inhibition of human SF539 cells after 48 hrs by sulforhodamine B assay; settings: SF-539, 48 h
# ACHN = assay: Growth inhibition of human ACHN cells assessed as growth inhibition at 10 uM after 48 hrs by sulforhodamine B assay; settings: read-out: GI
# How it was run: (§1)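 Percent growth inhibition from the single 10^-5 M NCI-60 screen, reported as 100 minus growth percent. Growth percent was measured after 48 h drug exposure at 37 °C, 5% CO2, using TCA fixation, SRB staining and absorbance at 515 nm, against untreated controls and time-zero plates.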
# M14 = assay: Growth inhibition of human M14 cells assessed as cell growth at 10 '-6 M after 48 hrs by sulforhodamine B assay; settings: M14, 48 h, read-out: Activity
# UACC-257 = assay: Growth inhibition of human UACC257 cells after 48 hrs by sulforhodamine B assay; settings: UACC-257, 48 h
# How it was run: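 NCI 60-cell-line five-dose screen over 0.01, 0.1, 1, 10 and 100 µM, with 48 h continuous exposure at 37 °C and 5% CO2 after 24 h pre-incubation (5,000–40,000 cells/well). Cells were TCA-fixed (10% final for adherent, 16% for suspension), stained with SRB and read at 515 nm. GI50 was solved from [(Ti−Tz)/(C−Tz)]×100 = 50 against time-zero plates.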
# RXF 393 = assay: Growth inhibition of human RXF393 cells assessed as cell growth at 10 '-4 M after 48 hrs by sulforhodamine B assay; settings: RXF 393, 48 h, read-out: Activity
# K562 = assay: Growth inhibition of human K562 cells assessed as cell growth at 10 '-7 M after 48 hrs by sulforhodamine B assay; settings: K562, 48 h, read-out: Activity
# SR = assay: Growth inhibition of human SR cells assessed as cell growth at 10 '-7 M after 48 hrs by sulforhodamine B assay; settings: read-out: Activity
# OVCAR-8 [2] = assay: Growth inhibition of human OVCAR8 cells after 48 hrs by sulforhodamine B assay; settings: OVCAR-8, 48 h
# DU-145 [3] = assay: Growth inhibition of human DU145 cells assessed as growth inhibition at 10 uM after 48 hrs by sulforhodamine B assay; settings: DU-145, 48 h, read-out: GI
# SNB-19 = assay: Growth inhibition of human SNB19 cells assessed as cell growth at 10 '-5 M after 48 hrs by sulforhodamine B assay; settings: SNB-19, 48 h, read-out: Activity
# UACC-62 = assay: Growth inhibition of human UACC62 cells after 48 hrs by sulforhodamine B assay; settings: UACC-62, 48 h
# KM12 = assay: Growth inhibition of human KM12 cells assessed as cell growth at 10 '-7 M after 48 hrs by sulforhodamine B assay; settings: KM12, 48 h, read-out: Activity
# COLO 205 = assay: Growth inhibition of human COLO205 cells assessed as cell growth at 10 '-7 M after 48 hrs by sulforhodamine B assay; settings: COLO 205, 48 h, read-out: Activity
# TK-10 = assay: Growth inhibition of human TK10 cells assessed as cell growth at 10 '-5 M after 48 hrs by sulforhodamine B assay; settings: TK-10, 48 h, read-out: Activity
# LOX IMVI [4] = assay: Growth inhibition of human LOXIMVI cells assessed as growth inhibition at 10 uM after 48 hrs by sulforhodamine B assay; settings: read-out: GI
# NCI-H322M = assay: Growth inhibition of human NCI-H322M cells assessed as growth inhibition at 10 uM after 48 hrs by sulforhodamine B assay; settings: read-out: GI
# A498 = assay: Growth inhibition of human A498 cells assessed as growth inhibition at 10 uM after 48 hrs by sulforhodamine B assay; settings: A498, 48 h, read-out: GI; how it was run: as §1
# DU-145 [5] = assay: Growth inhibition of human DU145 cells assessed as cell growth at 10 '-7 M after 48 hrs by sulforhodamine B assay; settings: DU-145, 48 h, read-out: Activity
# SN12C [6] = assay: Growth inhibition of human SN12C cells assessed as growth inhibition at 10 uM after 48 hrs by sulforhodamine B assay; settings: read-out: GI
# SN12C [7] = assay: Growth inhibition of human SN12C cells assessed as cell growth at 10 '-7 M after 48 hrs by sulforhodamine B assay; settings: read-out: Activity
# OVCAR-8 [8] = assay: Growth inhibition of human OVCAR8 cells assessed as cell growth at 10 '-5 M after 48 hrs by sulforhodamine B assay; settings: OVCAR-8, 48 h, read-out: Activity
# MCF7 = assay: Growth inhibition of human MCF7 cells after 48 hrs by sulforhodamine B assay; settings: MCF7, 48 h
# How it was run: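 NCI 60-cell-line five-dose screen. Cells were plated at 5,000–40,000/well by doubling time and grown 24 h at 37 °C, 5% CO2. Time-zero plates were TCA-fixed. Drug from DMSO stock was tested at 0.01, 0.1, 1, 10 and 100 µM final for 48 h continuous exposure. Read-out was SRB at 515 nm. GI50 is the concentration giving 50% reduction in net protein increase versus untreated control.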
# SK-MEL-28 = assay: Growth inhibition of human SK-MEL-28 cells assessed as cell growth at 10 '-6 M after 48 hrs by sulforhodamine B assay; settings: SK-MEL-28, 48 h, read-out: Activity
# OVCAR-5 = assay: Growth inhibition of human OVCAR5 cells assessed as cell growth at 10 '-7 M after 48 hrs by sulforhodamine B assay; settings: OVCAR-5, 48 h, read-out: Activity
# SF-539 [9] = assay: Growth inhibition of human SF539 cells assessed as cell growth at 10 '-6 M after 48 hrs by sulforhodamine B assay; settings: SF-539, 48 h, read-out: Activity
# SK-MEL-5 = assay: Growth inhibition of human SK-MEL-5 cells assessed as growth inhibition at 10 uM after 48 hrs by sulforhodamine B assay; settings: SK-MEL-5, 48 h, read-out: GI
# SNB-75 = assay: Growth inhibition of human SNB75 cells assessed as cell growth at 10 '-5 M after 48 hrs by sulforhodamine B assay; settings: SNB-75, 48 h, read-out: Activity
# MDA-MB-468 = assay: Growth inhibition of human MDA-MB-468 cells assessed as cell growth at 10 '-8 M after 48 hrs by sulforhodamine B assay; settings: MDA-MB-468, 48 h, read-out: Activity
# LOX IMVI [10] = assay: Growth inhibition of human LOXIMVI cells assessed as cell growth at 10 '-6 M after 48 hrs by sulforhodamine B assay; settings: read-out: Activity
# [11] = read-out: LD50 (the source's name)
smiles,measurement,setting,value
Cc1cc(=O)oc2cc(OCCn3c(C)nn(-c4ccc(Cl)cc4)c3=O)ccc12,growth at 0.01 µM,HOP-92,87%
same,growth at 100 µM,HCT-15,25%
same,GI50,SF-539 [1],4.06 µM
same,TGI,SF-539 [1],4.74 µM
same,CC50,SF-539 [1]; [11],> 1000 nM
same,inhibition of growth at 10 µM,ACHN,58.1%
same,growth at 1 µM,M14,67%
same,TGI,UACC-257,> 1000 nM
same,CC50,UACC-257; [11],> 1000 nM
same,growth at 100 µM,RXF 393,-21%
same,growth at 0.1 µM,K562,106%
same,growth at 0.1 µM,SR,99%
same,GI50,OVCAR-8 [2],5.17 µM
same,TGI,OVCAR-8 [2],> 1000 nM
same,CC50,OVCAR-8 [2]; [11],> 1000 nM
same,inhibition of growth at 10 µM,DU-145 [3],78.4%
same,growth at 10 µM,SNB-19,39%
same,GI50,UACC-62,1990 nM
same,TGI,UACC-62,> 1000 nM
same,CC50,UACC-62; [11],> 1000 nM
same,growth at 0.1 µM,KM12,105%
same,growth at 0.1 µM,COLO 205,102%
same,growth at 10 µM,TK-10,58%
same,inhibition of growth at 10 µM,LOX IMVI [4],52%
same,inhibition of growth at 10 µM,NCI-H322M,41.3%
same,inhibition of growth at 10 µM,A498,74.3%
same,growth at 0.1 µM,DU-145 [5],108%
same,inhibition of growth at 10 µM,SN12C [6],48.2%
same,growth at 0.1 µM,SN12C [7],90%
same,growth at 10 µM,OVCAR-8 [8],31%
same,GI50,MCF7,2700 nM
same,TGI,MCF7,> 1000 nM
same,CC50,MCF7; [11],> 1000 nM
same,growth at 1 µM,SK-MEL-28,67%
same,growth at 0.1 µM,OVCAR-5,102%
same,growth at 1 µM,SF-539 [9],88%
same,inhibition of growth at 10 µM,SK-MEL-5,89.2%
same,growth at 10 µM,SNB-75,5%
same,growth at 0.01 µM,MDA-MB-468,94%
same,growth at 1 µM,LOX IMVI [10],74%
